# From publication PMC7147967 (Nature nanotechnology, 2020)
# Columns and labels:
# [1] = biological target: Soluble extracellular domain of HER2 protein (Homo sapiens, UniProt P04626); experiment: Fibrillar transformation of NPs on interaction with HER2 protein; details: TEM/DLS, over 24 h, HER2 protein/peptide ligand 1:1000
# How it was run: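 Soluble HER2 extracellular domain (HEK 293-expressed) was added to fresh nanoparticles (99% water, 20 μM) at a HER2/peptide ligand ratio of 1:1000. At 0.5, 6 and 24 h, samples were taken for DLS size and zeta potential, CD, and TEM with uranyl acetate staining. Bis-pyrene AIE fluorescence was followed over time to track transformation.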
# [2] = Size of nanoparticles by DLS and TEM; format: physicochemical; details: fresh NPs, 99% water content (H2O:DMSO 99:1), 20 μM
# How it was run: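 Peptide in DMSO was diluted with DMSO/deionized water mixtures to give a range of water contents. Nanoparticle formation was checked by UV–vis absorption and fluorescence spectra. Freshly made nanoparticles (99% water, 20 μM) were sized by DLS and by TEM with uranyl acetate staining.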
# [3] = system: MCF-7/C6 HER2+ breast cancer; experiment: In vivo therapeutic effect, MCF-7/C6 xenograft; parameters: species or system Balb/c nude mice; details: 8 mg/kg i.v., 8 times q.o.d., n = 8 per group
# How it was run: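 Balb/c nude mice bearing s.c. flank MCF-7/C6 tumours (5×10^6 cells) were randomised into five groups 10 days after inoculation. Groups received PBS or test nanoparticles i.v. every 48 h. Tumour volume and body weight were measured twice weekly over the 40-day treatment, and survival was followed. Data are mean ± s.d.; t-test or ANOVA.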
# MCF-7/C6 tumour tissue = experiment: Tumour tissue analysis after three injections; format: in vivo, Balb/c nude mice; details: 3 consecutive q.o.d. injections, 8 mg/kg, n = 6
# How it was run: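 MCF-7/C6 tumour-bearing Balb/c nude mice were sacrificed after three i.v. injections given every other day. Excised tumours were processed for H&E staining, Ki-67 staining, fluorescence imaging of sections and high-magnification TEM.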
Substance,structural transformation after treatment with HER2 protein [1],diameter of nanoparticles [2],time within which all mice died [3] [days],cell kill in tumour sections (H&E) (MCF-7/C6 tumour tissue)
BP-GGAAK-PEG1000 [NPs4],did not reveal any significant changes,around 20 nm,≤ 60,No significant cell kill was detected
BP-FFVLK-PEG1000 [NPs3],did not reveal any significant changes,25–60 nm,≤ 57,No significant cell kill was detected
